ChEMBL document CHEMBL4602718, “Mechanism of Action of an EPAC1-Selective Competitive Partial Agonist” (J Med Chem, 2020)
pKd: −log10 of the molar value. The source made the active and inactive calls. No cut-off for these calls is given here.

Tests used:
[1] = target: T1, Rap guanine nucleotide exchange factor 3 (Homo sapiens) (UniProt O95398); test: Binding affinity to GST-tagged human EPAC1 CNBD (149 to 318 residues)expressed in Escherichia coli BL21 (DE3) assessed as binding to R279 Guanidinium residue by guanidinium HSQC NMR spectroscopy
T1 sequence (whole entry): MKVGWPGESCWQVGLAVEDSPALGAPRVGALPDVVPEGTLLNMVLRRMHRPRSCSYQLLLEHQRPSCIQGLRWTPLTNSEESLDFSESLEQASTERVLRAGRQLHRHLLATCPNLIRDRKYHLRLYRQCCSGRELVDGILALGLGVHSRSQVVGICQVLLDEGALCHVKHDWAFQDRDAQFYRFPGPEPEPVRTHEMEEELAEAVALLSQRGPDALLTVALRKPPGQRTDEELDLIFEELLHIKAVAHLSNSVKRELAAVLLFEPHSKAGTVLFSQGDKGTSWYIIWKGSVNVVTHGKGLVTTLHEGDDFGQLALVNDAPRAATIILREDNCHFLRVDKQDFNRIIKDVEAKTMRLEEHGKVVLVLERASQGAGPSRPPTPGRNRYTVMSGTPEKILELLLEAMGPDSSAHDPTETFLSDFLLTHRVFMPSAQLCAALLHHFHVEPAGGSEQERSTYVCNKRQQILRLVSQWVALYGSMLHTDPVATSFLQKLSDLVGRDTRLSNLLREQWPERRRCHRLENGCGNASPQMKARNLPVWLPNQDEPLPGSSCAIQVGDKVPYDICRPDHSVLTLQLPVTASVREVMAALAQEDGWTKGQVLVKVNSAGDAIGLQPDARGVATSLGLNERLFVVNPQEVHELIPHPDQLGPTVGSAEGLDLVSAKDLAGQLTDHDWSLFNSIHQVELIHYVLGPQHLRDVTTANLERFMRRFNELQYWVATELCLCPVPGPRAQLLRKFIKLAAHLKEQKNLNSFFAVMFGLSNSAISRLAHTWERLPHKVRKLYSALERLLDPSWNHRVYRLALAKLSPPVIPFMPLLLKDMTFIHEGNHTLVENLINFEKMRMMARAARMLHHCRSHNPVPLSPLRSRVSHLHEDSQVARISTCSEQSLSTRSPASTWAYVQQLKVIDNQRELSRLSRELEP
Summary of the method: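 Human EPAC1 residues 149–318, wild type and R279A mutant, expressed GST-tagged in E. coli BL21(DE3) in 15N or 15N/13C M9 medium. GST tag removed by thrombin; protein purified by glutathione and anion-exchange steps. Guanidinium HSQC spectra of apo or ligand-saturated protein recorded at 700 MHz and 306 K in 50 mM Tris, 50 mM NaCl, 1 mM DTT, pH 7.6. Ligand came from a DMSO-d6 stock, with matching DMSO-d6 added to apo and cAMP-bound controls.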

[2] = target: T1, Rap guanine nucleotide exchange factor 3 (Homo sapiens); test: Binding affinity to GST-tagged human EPAC1 CNBD (149 to 318 residues)expressed in Escherichia coli BL21 (DE3) assessed as induction Intermolecular NOEs peaks in PBC and BBR residues by 15N-NOESY-HSQC NMR spectroscopy
[3] = target: T1, Rap guanine nucleotide exchange factor 3 (Homo sapiens); test: Binding affinity to GST-tagged human EPAC1 CNBD (149 to 318 residues)expressed in Escherichia coli BL21 (DE3) assessed as compound binding to cAMP-binding sites incubated for 30 mins by CHESPA method
[4] = target: T1, Rap guanine nucleotide exchange factor 3 (Homo sapiens); test: Binding affinity to GST-tagged human EPAC1 CNBD (149 to 318 residues) expressed in Escherichia coli BL21 (DE3) incubated for 30 mins by 1H,15N-HSQC NMR spectroscopy
[5] = target: T1, Rap guanine nucleotide exchange factor 3 (Homo sapiens); test: Binding affinity to GST-tagged human EPAC1 CNBD (149 to 318 residues)expressed in Escherichia coli BL21 (DE3) assessed as induction of perturbation of allosteric network sites by CHESCA method
[6] = target: T2, Rap guanine nucleotide exchange factor 3 (Homo sapiens, UniProt O95398); test: Binding affinity to GST-tagged human EPAC1 CNBD (149 to 318 residues) expressed in Escherichia coli BL21 (DE3) incubated for 30 mins by 8-NBD-cAMP based competitive fluorescence assay
T2 sequence (O95398 whole entry): T1 sequence (whole entry)

[7] = target: T1, Rap guanine nucleotide exchange factor 3 (Homo sapiens); test: Binding affinity to GST-tagged human EPAC1 CNBD (149 to 318 residues)expressed in Escherichia coli BL21 (DE3) assessed as compound binding to base binding region incubated for 30 mins by CHESPA method
[8] = target: Rap guanine nucleotide exchange factor 3 (Homo sapiens, UniProt O95398, L273W); test: Binding affinity to GST-tagged human EPAC1 L273W mutant expressed in Escherichia coli BL21 (DE3) incubated for 30 mins by 8-NBD-cAMP based competitive fluorescence assay
Summary of the method: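 Competitive displacement of 8-NBD-cAMP from the L273W mutant of the 149–318 construct, titrating ligand in Tris pH 7.6 buffer. […] Percent bound 8-NBD-cAMP was plotted against total ligand and fitted to a competitive-binding cubic solution to give Kd.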

[9] = target: T1, Rap guanine nucleotide exchange factor 3 (Homo sapiens); test: Binding affinity to GST-tagged human EPAC1 CNBD (149 to 318 residues)expressed in Escherichia coli BL21 (DE3) by STD and guanidinium HSQC NMR analysis
[10] = target: T1, Rap guanine nucleotide exchange factor 3 (Homo sapiens); test: Binding affinity to GST-tagged human EPAC1 CNBD (149 to 318 residues)expressed in Escherichia coli BL21 (DE3) assessed as induction of conformational changes in compound by NOESY NMR spectroscopy
[11] = target: T1, Rap guanine nucleotide exchange factor 3 (Homo sapiens); test: Binding affinity to GST-tagged human EPAC1 CNBD (149 to 318 residues)expressed in Escherichia coli BL21 (DE3) assessed as compound binding to phosphate binding cassette region incubated for 30 mins by CHESPA method

Rap guanine nucleotide exchange factor 3 (Homo sapiens, UniProt O95398, L273W), sequence (O95398 whole entry L273W): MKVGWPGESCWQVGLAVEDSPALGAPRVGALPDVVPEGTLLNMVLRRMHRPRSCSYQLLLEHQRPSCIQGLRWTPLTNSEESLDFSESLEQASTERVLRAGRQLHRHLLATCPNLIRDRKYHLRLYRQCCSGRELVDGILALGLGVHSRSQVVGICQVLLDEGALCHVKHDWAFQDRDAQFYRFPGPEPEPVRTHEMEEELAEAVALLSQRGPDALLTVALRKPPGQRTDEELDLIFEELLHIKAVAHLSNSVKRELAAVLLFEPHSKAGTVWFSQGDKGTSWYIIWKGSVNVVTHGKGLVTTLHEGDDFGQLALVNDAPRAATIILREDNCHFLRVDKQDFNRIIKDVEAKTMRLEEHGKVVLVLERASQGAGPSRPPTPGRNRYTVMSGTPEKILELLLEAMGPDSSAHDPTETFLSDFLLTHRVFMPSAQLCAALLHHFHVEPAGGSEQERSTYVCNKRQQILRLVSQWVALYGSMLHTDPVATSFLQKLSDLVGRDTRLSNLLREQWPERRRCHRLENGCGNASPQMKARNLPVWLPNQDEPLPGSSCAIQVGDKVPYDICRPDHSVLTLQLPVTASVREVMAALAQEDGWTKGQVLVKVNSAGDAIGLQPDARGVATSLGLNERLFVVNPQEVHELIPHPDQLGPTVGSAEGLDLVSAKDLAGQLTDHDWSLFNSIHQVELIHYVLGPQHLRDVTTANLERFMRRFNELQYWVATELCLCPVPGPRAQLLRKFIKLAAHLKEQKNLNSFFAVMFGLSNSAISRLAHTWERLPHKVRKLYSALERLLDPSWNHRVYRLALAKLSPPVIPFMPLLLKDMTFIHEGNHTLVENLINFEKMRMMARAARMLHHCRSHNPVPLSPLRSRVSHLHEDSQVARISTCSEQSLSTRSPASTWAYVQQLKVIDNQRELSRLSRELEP

Nc1ncnc2c1ncn2[C@@H]1O[C@@H]2CO[P@@](O)(=S)O[C@H]2[C@H]1O
Activity [1]: Active

COc1ccc(S(=O)(=O)NC(=O)COc2ccc3ccccc3c2)cc1OC
Activity [2]: Active

COc1ccc(S(=O)(=O)NC(=O)COc2ccc3ccccc3c2)c(OC)c1
Activity [2]: Active

COc1ccc(OC)c(S(=O)(=O)NC(=O)COc2ccc3ccccc3c2)c1
Activity [2]: Active

Cc1ccc(S(=O)(=O)NC(=O)COc2ccc3ccccc3c2)c(C)c1
Activity [3]: Active | Activity [2]: Active | Activity [4]: Active | Activity [5]: Active | pKd [6]: 5.18 | Activity [7]: Active | Activity [1]: Active | pKd [8]: 5.31 | Activity [9]: Active | Activity [10]: Active | Activity [11]: Active
